Measured values from ChEMBL document CHEMBL4680357, “The Basicity Makes the Difference: Improved Canavanine-Derived Inhibitors of the Proprotein Convertase Furin” (ACS Med Chem Lett, 2021).
Calls of active or inactive are those of the source. No cut-off for these calls is given here.

Assays:
Prothrombin = Prothrombin (Bos taurus, UniProt P00735); assay: Inhibition of bovine thrombin using Tos-Gly-Pro-Arg-AMC as substrate by fluorescence assay
[1] = Cytotoxicity against african green monkey Vero 76 cells by Cell Titer Glo assay; format: cell-based; conditions: chlorocebus sabaeus
Plasminogen = Plasminogen (Homo sapiens, UniProt P00747); assay: Inhibition pf human plasmin using Mes-Darg-Phe-Arg-AMC as substrate by fluorescence assay
Plasminogen, sequence (P00747 97-580 limits assumed): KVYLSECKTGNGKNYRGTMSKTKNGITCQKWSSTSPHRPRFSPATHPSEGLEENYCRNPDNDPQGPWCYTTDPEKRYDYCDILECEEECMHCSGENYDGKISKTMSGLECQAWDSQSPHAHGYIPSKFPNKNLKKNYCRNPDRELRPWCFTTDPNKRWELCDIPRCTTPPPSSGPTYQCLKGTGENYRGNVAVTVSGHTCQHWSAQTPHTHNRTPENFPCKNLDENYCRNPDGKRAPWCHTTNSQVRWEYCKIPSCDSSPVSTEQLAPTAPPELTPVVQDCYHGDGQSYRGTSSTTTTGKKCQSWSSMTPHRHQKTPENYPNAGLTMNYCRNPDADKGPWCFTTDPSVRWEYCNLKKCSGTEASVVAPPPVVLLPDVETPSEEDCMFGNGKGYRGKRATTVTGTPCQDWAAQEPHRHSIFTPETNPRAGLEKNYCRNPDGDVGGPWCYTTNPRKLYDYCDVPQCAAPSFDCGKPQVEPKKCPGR
Plasminogen, sequence (P00747 581-810 limits assumed): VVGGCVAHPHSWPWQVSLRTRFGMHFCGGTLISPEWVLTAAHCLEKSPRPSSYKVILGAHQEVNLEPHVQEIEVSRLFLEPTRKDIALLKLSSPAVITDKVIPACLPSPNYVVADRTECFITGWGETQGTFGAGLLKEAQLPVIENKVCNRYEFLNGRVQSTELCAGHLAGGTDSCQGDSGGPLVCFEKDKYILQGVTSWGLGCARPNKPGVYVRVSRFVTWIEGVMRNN

dengue virus type 2 = assay: Antiviral activity against DENV-2 infected in african green monkey Vero 76 cells assessed as virus titer reduction incubated for 48 hrs by plaque assay; format: functional, organism-based
Human orthopneumovirus = assay: Antiviral activity against RSV A2 infected in A549 cells assessed as reduction in plaque formation incubated for 72 hrs upto 10 uM followed by viral infection at MOI of 1 for 1 hr by multicycle replication assay; format: functional, organism-based; conditions: human respiratory syncytial virus, dose microM <=10, time 72.0 hrs
Summary of the method: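 A549 human lung cells were inoculated with RSV A2 at MOI 1 for 1 h, washed, then kept with inhibitor at 0.5–10 μM (0.1–2.5 μM for one compound) or without inhibitor. Supernatants were collected at 16, 24, 48 and 72 h post infection. Titres (PFU/mL) were read by plaque assay, mean ± standard deviation, n = 3.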

Coagulation factor X = Coagulation factor X (Homo sapiens, UniProt P00742); assay: Inhibition of human factor Xa using Mes-Darg-Pro-Arg-AMC as flurogenic substrate by fluorescence assay
Coagulation factor X, sequence (P00742 41-179 limits assumed): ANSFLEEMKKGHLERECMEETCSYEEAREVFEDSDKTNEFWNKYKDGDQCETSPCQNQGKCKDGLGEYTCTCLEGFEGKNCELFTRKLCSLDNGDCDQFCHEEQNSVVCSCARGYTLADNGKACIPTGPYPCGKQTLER
Coagulation factor X, sequence (P00742 235-488 limits assumed): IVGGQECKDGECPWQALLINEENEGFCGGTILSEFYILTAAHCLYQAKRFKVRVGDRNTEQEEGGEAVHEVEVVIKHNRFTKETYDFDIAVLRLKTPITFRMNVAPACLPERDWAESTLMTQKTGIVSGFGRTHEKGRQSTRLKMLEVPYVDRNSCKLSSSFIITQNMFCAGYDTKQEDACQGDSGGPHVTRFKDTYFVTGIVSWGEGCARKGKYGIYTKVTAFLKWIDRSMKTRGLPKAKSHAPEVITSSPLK

West Nile virus = assay: Antiviral activity against West Nile virus infected in […] cells assessed as virus titer reduction incubated for 48 hrs by plaque assay; format: functional, organism-based; conditions: Vero 76, 48 h
Summary of the method: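 Huh-7 cells infected with dengue virus type 2 (strain 16681) or West Nile virus, then cultured with inhibitor. Supernatants were collected 48 h post-infection and titrated by plaque assay on VeroE6 cells (n = 2, mean ± standard deviation). EC50 was calculated from the titer data.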

Furin = Furin (Homo sapiens, UniProt P09958); assay: Inhibition of recombinant soluble human furin using Phac-Arg-Val-Arg-Arg-AMC fluorogenic substrate
Furin, sequence (P09958 whole entry): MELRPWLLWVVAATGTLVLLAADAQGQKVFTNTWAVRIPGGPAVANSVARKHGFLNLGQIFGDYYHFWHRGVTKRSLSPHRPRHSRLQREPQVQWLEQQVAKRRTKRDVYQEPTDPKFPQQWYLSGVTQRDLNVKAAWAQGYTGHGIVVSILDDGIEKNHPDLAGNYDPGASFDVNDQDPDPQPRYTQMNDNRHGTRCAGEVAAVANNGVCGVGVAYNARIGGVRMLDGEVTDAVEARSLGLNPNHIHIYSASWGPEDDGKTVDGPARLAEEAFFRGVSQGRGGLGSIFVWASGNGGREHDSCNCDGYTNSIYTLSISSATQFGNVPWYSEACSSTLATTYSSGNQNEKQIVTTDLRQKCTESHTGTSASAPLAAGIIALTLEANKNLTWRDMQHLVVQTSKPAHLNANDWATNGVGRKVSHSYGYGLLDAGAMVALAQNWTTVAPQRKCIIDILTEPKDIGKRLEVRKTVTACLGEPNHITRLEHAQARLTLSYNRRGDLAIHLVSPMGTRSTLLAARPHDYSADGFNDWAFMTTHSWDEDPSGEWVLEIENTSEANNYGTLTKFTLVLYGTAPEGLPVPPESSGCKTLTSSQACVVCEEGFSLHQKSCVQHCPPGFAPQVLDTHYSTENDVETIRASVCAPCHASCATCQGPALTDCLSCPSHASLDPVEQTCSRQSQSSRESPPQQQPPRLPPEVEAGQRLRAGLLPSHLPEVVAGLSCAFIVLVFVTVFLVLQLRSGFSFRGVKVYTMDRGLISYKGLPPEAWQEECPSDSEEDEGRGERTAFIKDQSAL
Summary of the method: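 Enzyme kinetic assay under standard conditions at pH 7.0, using recombinant soluble human furin and the fluorogenic AMC substrate. Inhibition constants were determined from the kinetics.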

[2] = Total body clearance in Sprague-Dawley rat at 2.5 mg/kg, ip; format: ADME, organism-based; conditions: in vivo
Summary of the method: (§1)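 Rat pharmacokinetics: single intravenous dose of 1 mg/kg or intraperitoneal dose of 2.5 mg/kg. Plasma inhibitor levels were followed over time, and half-life and total body clearance were derived for each route. Cmax and time to Cmax were also derived after intraperitoneal dosing.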

[3] = Half life in Sprague-Dawley rat at 1 mg/kg, iv; format: ADME, organism-based; conditions: in vivo; summary of the method: as §1
[4] = Half life in Sprague-Dawley rat at 2.5 mg/kg, ip; format: ADME, organism-based; conditions: in vivo; summary of the method: as §1
[5] = Toxicity in rat assessed as mortality at 1 mg/kg, iv; format: organism-based; conditions: in vivo
[6] = Total body clearance in Sprague-Dawley rat at 1 mg/kg, iv; format: ADME, organism-based; conditions: in vivo; summary of the method: as §1
[7] = Plasma concentration in Sprague-Dawley rat at 2.5 mg/kg, ip measured after 3 hrs; format: ADME, organism-based
[8] = Cmax in Sprague-Dawley rat at 2.5 mg/kg, ip; format: ADME, organism-based; set-up: route intraperitoneal, dose 2.5 mg/kg; conditions: in vivo
Summary of the method: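 Rats received a single intraperitoneal dose of 2.5 mg/kg. Plasma drug levels were followed over time, and half-life, total body clearance, and peak plasma concentration with its time were derived from the concentration–time profile.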

## CC(C)(C)[C@H](NC(=O)[C@H](CCCNC(=N)N)NC(=O)Cc1ccc(CNC(=N)N)cc1)C(=O)N[C@@H](CCCNC(=N)N)C(=O)NCc1ccc(C(=N)N)cc1
Prothrombin
  Ki: > 3000 nM
[1]
  CC50: > 50000 nM
Plasminogen
  Ki: > 3000 nM
Dengue virus type 2
  EC50: 760 nM
Human orthopneumovirus
  Activity: Active
Coagulation factor X
  Ki: > 3000 nM
West Nile virus
  EC50: 910 nM

## CC(C)(C)[C@H](NC(=O)[C@H](CCCNC(=N)N)NC(=O)Cc1ccc(CNC(=N)N)cc1)C(=O)N[C@@H](CCONC(=N)N)C(=O)NCc1ccc(C(=N)N)cc1
Furin
  Ki: 0.0131 nM

## CC(C)(C)[C@H](NC(=O)[C@H](CCONC(=N)N)NC(=O)Cc1ccc(CN)cc1)C(=O)N[C@@H](CCONC(=N)N)C(=O)NCc1ccc(C(=N)N)cc1
Furin
  Ki: 0.0342 nM

## CC(C)(C)[C@H](NC(=O)[C@H](CCCNC(=N)N)NC(=O)Cc1ccc(CN)cc1)C(=O)N[C@@H](CCONC(=N)N)C(=O)NCc1ccc(C(=N)N)cc1
Furin
  Ki: 0.0768 nM

## CC(C)(C)[C@H](NC(=O)[C@H](CCONC(=N)N)NC(=O)Cc1ccc(CNC(=N)N)cc1)C(=O)N[C@@H](CCONC(=N)N)C(=O)NCc1ccc(C(=N)N)cc1
[2]
  CL/F: 4.55 mL/min/kg
[3]
  half-life: 0.9 h
[1]
  CC50: > 50000 nM
[4]
  half-life: 1.6 h
Dengue virus type 2
  EC50: 1500 nM
Human orthopneumovirus
  Activity: Active
[5]
  Activity: Non-Toxic
[6]
  clearance: 7.37 mL/min/kg
[7]
  concentration at 3 h: > 1000 ng/mL
[8]
  Cmax: 3160 ng/mL
West Nile virus
  EC50: 1460 nM

## CC(C)(C)[C@H](NC(=O)[C@H](CCONC(=N)N)NC(=O)Cc1ccc(CN)cc1)C(=O)N[C@@H](CCCCN)C(=O)NCc1ccc(C(=N)N)cc1
Human orthopneumovirus
  Activity: inactive

## CC(C)(C)[C@H](NC(=O)[C@H](CCONC(=N)N)NC(=O)Cc1ccc(CNC(=N)N)cc1)C(=O)N[C@@H](CCCCN)C(=O)NCc1ccc(C(=N)N)cc1
Furin
  Ki: 0.0363 nM
Human orthopneumovirus
  Activity: Active
